From ChEMBL document CHEMBL3244270, “Nitrosoureidonucleosides” (1979)
pEC50: −log10 of the molar value.

What was measured:
Format in all cases: functional
[1] = Cytotoxicity against human Hep2 cells; conditions: HEp-2, read-out: ED50 (the source's name)
Summary of the method: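 H.Ep-2 cultures; ED50 taken as the concentration that holds growth of treated cells to 50% of untreated controls.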

L1210 [2] = assay: In-vivo antitumor activity against mouse L1210 cells at 100 mg/kg
Summary of the method: (§1)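 Leukemia L1210 in vivo; compound given as a single dose on day 1 only, with dose in mg/kg. Read-out is life span of treated versus control animals, expressed as T/C %.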

L1210 [3] = assay: In-vivo antitumor activity against mouse L1210 cells at 25 mg/kg; summary of the method: as §1
L1210 [4] = assay: In-vivo antitumor activity against mouse L1210 cells at 200 mg/kg; summary of the method: as §1
L1210 [5] = assay: Cytotoxicity against mouse L1210 cells; conditions: read-out: ED50 (the source's name)

Question: Which results are given for `CN(N=O)C(=O)N[C@H]1[C@@H](O)[C@H](n2cnc3c(N)ncnc32)O[C@@H]1CO`?
Answer: pEC50 [1]: < 4.22; T/C (L1210 [2]): 123%

Question: With `CNC(=O)N[C@H]1[C@@H](O)[C@H](n2cnc3c(N)nc(Cl)nc32)O[C@@H]1CO` as the compound, how does the pEC50 [1] read?
Answer: The pEC50 was under 4.30.

Question: With `CNC(=O)N[C@H]1[C@@H](O)[C@H](n2cnc3c(N)ncnc32)O[C@@H]1CO` as the compound, how does the pEC50 [1] read?
Answer: Its pEC50 is under 4.22.

Question: With `CNC(=O)N[C@H]1[C@@H](O)[C@H](n2ccc(N)nc2=O)O[C@@H]1CO` as the compound, how does the pEC50 [1] read?
Answer: Its pEC50 is under 4.22.

Question: With `CN(N=O)C(=O)N[C@H]1[C@@H](O)[C@H](n2cnc3c(N)nc(Cl)nc32)O[C@@H]1CO` as the compound, how does the pEC50 [1] read?
Answer: Its pEC50 is under 4.30.

Question: Which results are given for `CN(N=O)C(=O)N[C@H]1[C@@H](O)[C@H](n2ccc(N)nc2=O)O[C@@H]1CO`?
Answer: pEC50 [1]: < 4.30; T/C (L1210 [3]): 110%

Question: With `CN(N=O)C(=O)N[C@H]1[C@@H](O)[C@H](n2ccc(=O)[nH]c2=O)O[C@@H]1CO` as the compound, how does the pEC50 [1] read?
Answer: The pEC50 was under 4.22.

Question: And the T/C (L1210 [2])?
Answer: The T/C was 122%.

Question: With `CNC(=O)NC[C@H]1O[C@@H](n2cnc3c(N)ncnc32)[C@H](O)[C@@H]1O` as the compound, how does the pEC50 [1] read?
Answer: Its pEC50 is under 4.22.

Question: And the T/C (L1210 [4])?
Answer: The T/C was 98%.

Question: With `CN(N=O)C(=O)NC[C@H]1O[C@@H](n2cnc3c(N)ncnc32)[C@H](O)[C@@H]1O` as the compound, how does the pEC50 [1] read?
Answer: Its pEC50 is 4.40.

Question: What about the T/C (L1210 [4]) of the same compound?
Answer: Its T/C is 106%.

Question: With `CN(N=O)C(=O)NC[C@H]1O[C@@H](n2ccc(=O)[nH]c2=O)[C@H](O)[C@@H]1O` as the compound, how does the pEC50 [1] read?
Answer: Its pEC50 is under 4.30.

Question: With `CN(N=O)C(=O)NC[C@H]1O[C@@H](n2ccc(N)nc2=O)[C@H](O)[C@@H]1O` as the compound, how does the pEC50 [1] read?
Answer: The pEC50 was under 4.30.

Question: With `Cc1cn([C@H]2C[C@H](NC(=O)N(C)N=O)[C@@H](CO)O2)c(=O)[nH]c1=O` as the compound, how does the pEC50 (L1210 [5]) read?
Answer: The pEC50 was 6.00.
